Compound activity (PubChem)
Most compounds without a hit are left out; they make up all but 6.4% or so of the library.
Jurkat viability: cytotoxicity toward Jurkat cells; AID 463; Jurkat E6.1 viability, ATP luminescence, 48 h; actives 1.2% (n = 56,000); inhibition, % at 4 µM;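 active = inhibition above the mean inhibition of all tested compounds plus 3 SD, cut at about 28% in these data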
tolC growth inh: growth inhibitors of E. coli BW25113 tolC mutant. OD615. growth inhibition, % at 10 µM (by protocol). actives 2.2% (n = 65,000). AID 573;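 active = growth inhibition at or above a cutoff equal to the mean over every tested compound plus 3 SD, cut at about 60% in these data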;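 also: growth measured after 20 h incubation at 37 °C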
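Test system: E. coli BW25113 ΔtolC::kan bacteria; incubation: 37 °C, 20 h exposure; medium: LB broth supplemented with 50 µg/mL kanamycin; read-out basis: percent growth inhibition; signal: A615 absorbance measurement; compound: 10 µM final, single dose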
H69AR growth 86K: growth inhibitors of human H69AR lung tumor cells; viability, % at 10 µM; actives 6% (n = 85,000); AID 598; H69AR lung tumor viability, ATP luminescence, 72 h; hits give low values;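 active = viability at or below 40%; inactive = viability above 40%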;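 also: multidrug resistant small cell line overexpressing MRP-1 efflux transporter; 100% = mean luminescence of untreated control wells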
Lung fibro prol: blocks proliferation of human lung fibroblasts. LL 47 human lung fibroblast viability, ATP luminescence; hits give low values. viability, % at 10 µM. actives 1.1% (n = 85,000). AID 719;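 active = viability at or below 50% in the single dose screen; inactive = viability above 50%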;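 also: compound exposure lasted 72 h before the ATP readout; 100% = median luminescence of untreated cell-only wells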
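Test system: LL 47 human lung fibroblasts; Quantity: 1,150 cells/well; Buffer or medium: IMEM plus 15% FBS; Dosing: tenfold compound dosing solution, DMSO at 0.1%; Timing: overnight cell rest, 72 h compound treatment at 37 °C; Detection: ATP-based CellTiter-Glo luminescent readout; Read-out basis: viability percentage against median untreated-cell control; Controls: cell-only wells, no compound.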
HUVEC inhibit: inhibitors of human endothelial cell proliferation; AID 648; viability, % at 10 µM (by protocol); actives 1.1% (n = 86,000); HUVEC proliferation, CellTiter-Glo luminescence, 72 h; hits give low values;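 active = viability at or below 30%; inactive = viability above 30%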;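 also: 100% = median luminescence of DMSO-only cell control wells on each plate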
Ecoli WT expand: growth inhibitors of E. coli BW25113 wild type; actives 0.15% (n = 98,000); AID 710; OD600 absorbance; growth inhibition, % at 100 µM;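 active = growth inhibition above about 50% at one test dose, limit read from the data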;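 also: growth measured after 20 h incubation at 37 °C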
Numbers without * were called inactive; . = no result given.

SMILES | Jurkat viability | tolC growth inh | H69AR growth 86K | Lung fibro prol | HUVEC inhibit | Ecoli WT expand
CCc1cccc2c(C=C(C#N)C#N)cn(CC(=O)N3CCCCCC3)c12 | . | . | . | . | . | -19
CN(C)C(=O)COc1ccc2ccc(=O)oc2c1 | -2 | -17 | 99 | 96 | 93 | -1
O=C(CCl)Nc1cccn2ncnc12 | . | . | 94 | 71 | 85 | 19
O=C(Nc1ccc(Br)c(Cl)c1)c1ccco1 | -1 | 100* | 53 | 94 | 83 | 5
CCc1nnc(NC(=O)CSc2nc3c(cc2C#N)CCC3)s1 | 2 | -10 | 78 | 99 | 77 | -5
O=C(Nc1ncc(Cc2ccccc2)s1)c1cccs1 | 3 | 38 | 69 | 81 | 71 | 8
Cc1ccc(Nc2nc(N)nc(CN3CCCCCC3)n2)c(C)c1 | -7 | 1 | 85 | 101 | 99 | 11
Cc1cc(Cl)c(S(=O)(=O)N2CCCCCC2)cc1OCC(=O)NC1CCCCC1 | . | . | 82 | 91 | 78 | -13
COc1ccc(OC)c(NS(=O)(=O)c2ccc(SC)cc2)c1 | 78* | 3 | 14* | 84 | 62 | -8
CCOCC(=O)Nc1cccc(OC)c1 | -7 | -6 | 28* | 96 | 91 | 11
CCN(c1cccc(C(F)(F)F)c1)S(=O)(=O)c1ccc2c(c1)CCN2C(=O)C1CC1 | 17 | 69* | 63 | 85 | 81 | 2
O=S(=O)(Nc1ccc(S(=O)(=O)N2CCCCC2)cc1)c1ccc(Br)s1 | 12 | 84* | 77 | 88 | 74 | 0
COc1ccc(-c2nc(N)ncc2-c2csc(C)n2)c(O)c1 | 1 | -18 | 94 | 95 | 106 | -2
N#CC1=C(N)Oc2cc3ccccc3cc2C1c1cccnc1 (stereo not drawn) | . | . | 20* | 70 | 67 | -3
CCC(=O)N(CCCN(C)C)c1nc(-c2cc(OC)ccc2OC)cs1 | 7 | 3 | 79 | 98 | 90 | 2
CCOC(=O)CN1C2=NCCN2c2ccccc21 | -9 | -18 | 101 | 105 | 108 | 1
COC1(OC)N=C(N)C2(C#N)C(c3ccc4c(c3)OCO4)C12C#N (stereo not drawn) | -13 | 5 | 33* | 87 | 84 | 1
COc1ccc(NC2=Nc3ccccc3N3C2=Nc2c(c(C)nn2-c2ccc(C)cc2)C3c2cccnc2)cc1 (stereo not drawn) | . | . | 103 | 112 | 109 | -7
CCOC(=O)c1c(C)n(C)c2c(C)cc(O)c(OC(=O)CC)c12 | -3 | -12 | 86 | 101 | 110 | -10
O=C(Nc1nc(-c2ccccc2)cs1)C1CCCN(S(=O)(=O)c2ccccc2)C1 (stereo not drawn) | 39* | 39 | 65 | 77 | 100 | -14
N#Cc1c(NCCN)nc(-c2ccco2)c2c1CCCC2 | . | . | 7.1* | 41* | 67 | 12
CCCCCCCCC/C(=N\O)c1ccccn1 | . | . | 80 | 36* | 5.4* | 29
Cc1ccc2c(N)c(C(=O)N(c3ccccc3)c3ccccc3)sc2n1 | . | . | 83 | 97 | 89 | .
CCn1cc(C(=O)NCc2ccccc2)c(=O)c2cc(F)c(N3CCN(C(=O)c4ccco4)CC3)cc21 | . | . | 12* | 93 | 63 | 45
Cc1onc(-c2ccccc2)c1C(=O)OCC(=O)c1ccccc1 | -6 | 71* | 92 | 108 | 109 | 1
SMILES | Jurkat viability | tolC growth inh | H69AR growth 86K | Lung fibro prol | HUVEC inhibit | Ecoli WT expand
CCOC(=O)c1cnc2ccc(C)cc2c1Sc1ccccc1C(=O)OC | . | . | . | . | . | 11
Cn1c(NCCO)nc2c(c1=O)C1(CCCCC1)Cc1ccccc1-2 | -7 | 37 | 93 | 103 | 81 | -10
CCn1c(COc2ccc3c(c2)OCO3)nnc1SCC(=O)c1ccc(Cl)cc1 | . | . | 59 | 93 | 54 | -18
COc1ccccc1CN=Cc1[nH]c2ccc(Br)c(Cl)c2c1O | . | . | 25* | 95 | 71 | 7
CC(C)COc1ccc2[nH]c3c(c2c1)CCCC3=O | . | . | 93 | 92 | 20* | -2
CCSc1nnc(NC(=O)CCc2ccccc2)s1 | -7 | 5 | 81 | 103 | 98 | -8
O=C(CSC1=NCCS1)Nc1nc2c(s1)CCCC2 | 10 | 19 | 17* | 99 | 73 | 12
CCC1CCc2c(sc3nc(SCC(=O)NCc4ccco4)n(-c4ccccc4)c(=O)c23)C1 (stereo not drawn) | . | . | 3.0* | 64 | 38 | .
Cc1cc(C)n(-c2nc3ccccc3nc2N2CCCCCC2)n1 | 6 | 74* | 88 | 99 | 90 | 4
Cc1cc2cc(C)c3nnc(SCC(=O)NCc4ccco4)n3c2cc1C | -17 | 10 | 70 | 106 | 75 | 2
O=C(COc1ccc2c(c1)CCC2)N1CCc2ccccc21 | 6 | 4 | 81 | 89 | 80 | 11
COc1cc2c3nnc(-c4ccc(F)cc4)c-3cn(Cc3cccc(C)c3)c2cc1OC | . | . | 1.1* | 3.2* | 2.3* | -7
O=c1ccsn1Cc1ccccc1 | -3 | 100* | 1.3* | 8.6* | 83 | 100*
Cc1cc(C)n(-c2nc(NCCO)c3c4c(sc3n2)CCCC4)n1 | 9 | 54 | 11* | 84 | 78 | -1
COc1ccc2nc(NC(=O)C3COc4ccccc4O3)sc2c1 (stereo not drawn) | 2 | 93* | 84 | 101 | 86 | -9
N#CC1=C(N)Oc2c(ccc3cccnc23)C1c1cccnc1 (stereo not drawn) | . | -7 | . | . | . | 9
CCc1ccc(-c2nc(CN3CCCC(C(=O)O)C3)c(C)o2)cc1 (stereo not drawn) | 1 | -5 | 107 | 98 | 108 | 9
O=C(NCCCN1CCOCC1)c1ccccc1 | . | . | 96 | 102 | 96 | 0
COc1ccc(S(=O)(=O)Cc2ccc(C(=O)N3CCN(c4cccc(C)c4C)CC3)o2)cc1 | 22 | 21 | 23* | 71 | 53 | -5
Cc1cc(C)c2nc(N3CCC(C(=O)NCCCN4CCCCC4)CC3)sc2c1 | . | . | 58 | 2.7* | 4.0* | 8
O=C(NCCC1=CCCCC1)C1CCCN(c2nc3ccccc3o2)C1 (stereo not drawn) | -8 | 24 | 67 | 89 | 92 | -1
CC1(C)Oc2ccc(NC(=O)c3ccco3)cc2O1 | . | . | 81 | 99 | 94 | 8
CCOC(=O)Cc1cc(=O)n2[nH]c(C)c(-c3ccc(Cl)cc3)c2n1 | . | . | 16* | 69 | 46 | 7
COc1cccc(Nc2nc(-c3ccc4c(c3)OCCO4)cs2)c1 | . | . | 37* | 96 | 73 | -7
COc1cc2c(cc1OC)CN(C(C)C(=O)N1CCc3ccccc31)CC2 (stereo not drawn) | . | . | 18* | 86 | 77 | 3
COc1ccc(NC(=O)CN2CCN(CC(=O)Nc3ccccc3Cl)CC2)cc1Cl | -4 | 7 | 24* | 91 | 81 | -1
